Test [1] in a line: Antiproliferative activity against human SGC7901 cells after 48 hrs by MTT assay. The test is classed as functional, cell-based. The conditions noted are these: SGC-7901, 48 h. The gist of the method: (§1)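 Cells were seeded at 3 × 10^3 per well and exposed 24 h later, while growing exponentially, to compounds at final concentrations of 1.25 to 40 for 48 h. MTT (5 mg/mL in PBS) was then added for 6 h. The medium was aspirated, the formazan dissolved in DMSO and absorbance read at 570 nm. Survival is relative to untreated cells; IC50 comes from triplicate wells in at least three independent experiments.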
(Formazan colour is commonly taken as a measure of viable cells.)

The nature of test [2]: Antiproliferative activity against human HL7702 cells after 48 hrs by MTT assay. The test is classed as cell-based. Conditions: L02, 48 h. Put shortly: as §1
A further test deals with KB. The test can be described thus: Antiproliferative activity against human KB cells after 48 hrs by MTT assay. The test is classed as functional, cell-based. The gist of the method:
as §1

The nature of test [3]: Antiproliferative activity against human HL60 cells after 48 hrs by MTT assay. The test is classed as functional, cell-based. The conditions noted are these: HL-60, 48 h. Put shortly:
as §1

Another test has as its system B16. The test can be described thus: Antiproliferative activity against mouse B16 cells after 48 hrs by MTT assay. The test is classed as functional, cell-based. Conditions: B16, 48 h. The gist of the method:
as §1

Test [4] can be described thus: Antiproliferative activity against human SMMC7721 cells after 48 hrs by MTT assay. The test is classed as functional, cell-based. The conditions noted are these: SMMC-7721, 48 h. Put shortly:
as §1

For another test, the system named is A549. The test can be described thus: Antiproliferative activity against human A549 cells after 48 hrs by MTT assay. The test is classed as functional, cell-based. Conditions: A549, 48 h. Put shortly: as §1

The term IC50 denotes the midpoint of a concentration-inhibition curve. Higher therefore signals a need for much substance. For the molecule `CC1(C)C(=O)CC[C@]2(C)[C@@H]1C[C@@H](O)[C@]13C(=O)C(CNc4ccc(C(=O)O)cc4)[C@H](CC[C@@H]21)[C@H]3O` (stereo partly drawn), the IC50 in test [1] stood at 22.3 µM; in test [2], 35.4 µM; in the test on KB, 6.13 µM; in test [3] it was 10.5 µM; in the test with B16 it was 6.79 µM; in test [4] it was 16.8 µM. Moreover, in the test on A549, the midpoint of inhibition, the IC50, lay at 11.7 µM.
As for `CC1(C)C(=O)CC[C@]2(C)[C@@H]1C[C@@H](O)[C@]13C(=O)C(CNc4ccc(Br)cc4)[C@H](CC[C@@H]21)[C@H]3O` (stereo partly drawn), the IC50 in test [1] was found to be 25.4 µM; in the test with KB, 6.31 µM; in test [3], 14.6 µM; in the test with B16, 10.9 µM; in test [4] it was 18.1 µM; in the test with A549, 19.2 µM.
As for `CC1(C)C(=O)CC[C@]2(C)[C@@H]1C[C@@H](O)[C@]13C(=O)C(CNc4ccccc4Br)[C@H](CC[C@@H]21)[C@H]3O` (stereo partly drawn), the IC50 in test [1] is 33.5 µM; in the test with KB, 13.9 µM; in test [3], 12.5 µM; with B16, 15.2 µM; in test [4], 28.4 µM; in the test with A549, 32.6 µM.
In the case of `CC1(C)C(=O)CC[C@]2(C)[C@@H]1C[C@@H](O)[C@]13C(=O)C(CNc4ccc(F)cc4)[C@H](CC[C@@H]21)[C@H]3O` (stereo partly drawn), the IC50 came to 34.2 µM in test [1]; 12.3 µM in the test on KB; 17.8 µM in test [3]; 12.9 µM in the test with B16; 19.8 µM in test [4]; 22.7 µM in the test on A549.
Turning to `CC1(C)C(=O)CC[C@]2(C)[C@@H]1C[C@@H](O)[C@]13C(=O)C(CNC4CCCCC4)[C@H](CC[C@@H]21)[C@H]3O` (stereo partly drawn), the IC50 is 20.7 µM in test [1]; 8.95 µM in test [2]; 11.3 µM in the test with KB; 9.35 µM in test [3]; 5.66 µM in the test with B16; 15.2 µM in test [4]. The same molecule gave an IC50 in the test on A549 of 11.1 µM.
For the molecule `CC(=O)c1ccc(NCC2C(=O)[C@@]34[C@H](O)C[C@@H]5C(C)(C)C(=O)CC[C@@]5(C)[C@@H]3CC[C@@H]2[C@H]4O)cc1` (stereo partly drawn), the IC50 in test [1] was found to be 31.9 µM; in the test with KB it was 12.6 µM; in test [3] it was 11.7 µM; in the test on B16, 18.3 µM; in test [4], 26.1 µM; with A549 it was 21.8 µM.
As for `COc1ccc(NCC2C(=O)[C@@]34[C@H](O)C[C@@H]5C(C)(C)C(=O)CC[C@@]5(C)[C@@H]3CC[C@@H]2[C@H]4O)cc1` (stereo partly drawn), the IC50 came out at 22.4 µM in test [1]; 6.41 µM in the test on KB; 5.7 µM in test [3]; 12.1 µM with B16; 18 µM in test [4]; 13.6 µM with A549.
For the molecule `CC1(C)C(=O)CC[C@]2(C)[C@@H]1C[C@@H](O)[C@]13C(=O)C(CNc4cccc(C#N)c4)[C@H](CC[C@@H]21)[C@H]3O` (stereo partly drawn), the IC50 was determined as 24.4 µM in test [1]; 8.08 µM in the test on KB; 23.2 µM in test [3]; 18.2 µM in the test with B16; 19.1 µM in test [4]; 21.3 µM in the test on A549.
Take `CC1(C)C(=O)CC[C@]2(C)[C@@H]1C[C@@H](O)[C@]13C(=O)C(CNc4ccccc4)[C@H](CC[C@@H]21)[C@H]3O` (stereo partly drawn): the IC50 in test [1] was found to be 32.6 µM; with KB, 31 µM; in test [3] it was 15.1 µM; in the test on B16, 11.5 µM; in test [4], 48 µM; with A549 it was 37.2 µM.
`CC1(C)C(=O)CC[C@]2(C)[C@@H]1C[C@@H](O)[C@]13C(=O)C(CNc4ccccc4F)[C@H](CC[C@@H]21)[C@H]3O` (stereo partly drawn): the IC50 in test [1] stood at 24.3 µM; in the test with KB, 11.2 µM; in test [3], 15.6 µM; with B16, 9.59 µM; in test [4], 14.5 µM; with A549 it was 20.6 µM.
With `CC1(C)C(=O)CC[C@]2(C)[C@@H]1C[C@@H](O)[C@]13C(=O)C(CNc4ccc(Cl)cc4)[C@H](CC[C@@H]21)[C@H]3O` (stereo partly drawn), the IC50 in test [1] came to 21.2 µM; in the test on KB it was 6.54 µM; in test [3], 14.1 µM; in the test with B16, 9.4 µM; in test [4] it was 14.1 µM; with A549 it was 15.8 µM.
Turning to `CC1(C)C(=O)CC[C@]2(C)[C@@H]1C[C@@H](O)[C@]13C(=O)C(CNc4ccccc4Cl)[C@H](CC[C@@H]21)[C@H]3O` (stereo partly drawn), the IC50 in test [1] came out at 28.6 µM; with KB it was 11 µM; in test [3] it was 23 µM; with B16, 16.7 µM; in test [4], 32.3 µM; in the test with A549 it was 21.6 µM.
As to `CC1(C)C(=O)CC[C@]2(C)[C@@H]1C[C@@H](O)[C@]13C(=O)C(CNc4ccc(S(=O)(=O)c5ccccc5)cc4)[C@H](CC[C@@H]21)[C@H]3O` (stereo partly drawn), the IC50 in test [1] amounted to 15.5 µM; in the test on KB, 5.64 µM; in test [3], 15.3 µM; in the test with B16, 10.5 µM; in test [4] it was 14.1 µM; in the test on A549, 13.7 µM.
As to `Cc1cccc(NCC2C(=O)[C@@]34[C@H](O)C[C@@H]5C(C)(C)C(=O)CC[C@@]5(C)[C@@H]3CC[C@@H]2[C@H]4O)c1` (stereo partly drawn), the IC50 is 38.7 µM in test [1]; 29.6 µM in the test with KB; 13.5 µM in test [3]; 14.4 µM with B16; 20.7 µM in test [4]; 28.3 µM in the test with A549.
Take `O=c1[nH]cc(F)c(=O)[nH]1` [FLUOROURACIL]: the IC50 was found to be 59.9 µM in test [1]; 53.5 µM in the test on KB; 27 µM in test [3]; 17.9 µM in the test on B16; 67.7 µM in test [4]; 51.6 µM in the test on A549.
`Cc1ccccc1NCC1C(=O)[C@@]23[C@H](O)C[C@@H]4C(C)(C)C(=O)CC[C@@]4(C)[C@@H]2CC[C@@H]1[C@H]3O` (stereo partly drawn): the IC50 was found to be 38.4 µM in test [1]; 23.4 µM in the test with KB; 18.1 µM in test [3]; 19.2 µM in the test on B16; 22.2 µM in test [4]; 24.7 µM in the test with A549.

Source of the values: ChEMBL document CHEMBL3351782, “Synthesis and biological evaluation of glaucocalyxin A derivatives as potential anticancer agents” (Eur J Med Chem, 2014).
